According to ChEMBL document CHEMBL1914398, “Synthesis and evaluation of novel N-fluoropyridyl derivatives of tropane as potential PET imaging agents for the dopamine transporter” (Bioorg Med Chem Lett, 2011):

Experiments:
Hypothalamus [1] = assay: Drug uptake in Sprague-Dawley rat hypothalamus at 25 uCi, iv after 120 mins by gamma counter; format: ADME, organism-based; conditions: in vivo, 2 h
How it was run: (§1)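 Normal male Sprague-Dawley rats were given 25 µCi of the 18F-tracer via the femoral vein. Rats (n = 5 per time point) were sacrificed at 2, 60, 120 or 180 min post-injection. Brain regions were dissected and weighed, and radioactivity was gamma-counted. Values are %ID/g, calculated against diluted aliquots of the injected dose, as mean ± S.D.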

Striatum [2] = assay: Drug uptake in Sprague-Dawley rat striatum at 25 uCi, iv after 60 mins by gamma counter; format: ADME, organism-based; conditions: in vivo, 1 h; how it was run: as §1
Striatum [3] = assay: Drug uptake in Sprague-Dawley rat striatum at 25 uCi, iv after 2 mins by gamma counter; format: ADME, organism-based; conditions: in vivo; how it was run: as §1
Brain [4] = assay: Drug uptake in Sprague-Dawley rat brain at 25 uCi, iv after 180 mins by gamma counter; format: ADME, organism-based; conditions: in vivo, 3 h; how it was run: as §1
Hippocampus [5] = assay: Drug uptake in Sprague-Dawley rat hippocampus at 25 uCi, iv after 2 mins by gamma counter; format: ADME, organism-based; conditions: in vivo; how it was run: as §1
Nucleic Acid [6] = assay: Ratio of drug uptake in hippocampus to cerebellum in Sprague-Dawley rat at 25 uCi, iv after 120 mins; format: ADME, organism-based; conditions: in vivo, 2 h
How it was run: (§2)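 Region-to-cerebellum uptake ratios were calculated from %ID/g values (n = 5 rats per time point). These came from normal male Sprague-Dawley rats given 25 µCi of the 18F-tracer through the femoral vein and dissected at 2, 60, 120 or 180 min. Tissue was gamma-counted, and cerebellum served as the non-target background region.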

Hypothalamus [7] = assay: Drug uptake in Sprague-Dawley rat hypothalamus at 25 uCi, iv after 2 mins by gamma counter; format: ADME, organism-based; conditions: in vivo; how it was run: as §1
Striatum [8] = assay: Drug uptake in Sprague-Dawley rat striatum at 2.5 mCi, iv after 60 mins post injection measured by autoradiographic technique; format: ADME, organism-based; conditions: in vivo, 1 h
How it was run: (§3)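 For ex vivo autoradiography, normal Sprague-Dawley rats received 2.5 mCi of the 18F-tracer intravenously and were sacrificed at 60 min post-injection. Brains were removed immediately, frozen and sectioned. Dried sections were exposed to film overnight in an autoradiographic cassette to map regional radioactivity.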

Hippocampus [9] = assay: Drug uptake in Sprague-Dawley rat hippocampus at 25 uCi, iv after 180 mins by gamma counter; format: ADME, organism-based; conditions: in vivo, 3 h; how it was run: as §1
[10] = Drug uptake in Sprague-Dawley rat putamen at 2.5 mCi, iv after 60 mins post injection measured by autoradiographic technique; format: ADME, organism-based; conditions: in vivo, 1 h; how it was run: as §3
Nucleic Acid [11] = assay: Ratio of drug uptake in striatum to cerebellum in Sprague-Dawley rat at 25 uCi, iv after 120 mins; format: ADME, organism-based; conditions: in vivo, 2 h; how it was run: as §2
Hypothalamus [12] = assay: Drug uptake in Sprague-Dawley rat hypothalamus at 25 uCi, iv after 180 mins by gamma counter; format: ADME, organism-based; conditions: in vivo, 3 h; how it was run: as §1
Cortex [13] = assay: Drug uptake in Sprague-Dawley rat cortex at 25 uCi, iv after 120 mins by gamma counter; format: ADME, organism-based; conditions: in vivo, 2 h; how it was run: as §1
[14] = Lipophilicity, log P of the compound; format: physicochemical; conditions: octanol/water
Hypothalamus [15] = assay: Drug uptake in Sprague-Dawley rat hypothalamus at 25 uCi, iv after 60 mins by gamma counter; format: ADME, organism-based; conditions: in vivo, 1 h; how it was run: as §1
Striatum [16] = assay: Drug uptake in Sprague-Dawley rat striatum at 25 uCi, iv after 180 mins by gamma counter; format: ADME, organism-based; conditions: in vivo, 3 h; how it was run: as §1
Nucleic Acid [17] = assay: Ratio of drug uptake in hippocampus to cerebellum in Sprague-Dawley rat at 25 uCi, iv after 180 mins; format: ADME, organism-based; conditions: in vivo, 3 h; how it was run: as §2
Nucleic Acid [18] = assay: Ratio of drug uptake in hypothalamus to cerebellum in Sprague-Dawley rat at 25 uCi, iv after 180 mins; format: ADME, organism-based; conditions: in vivo, 3 h; how it was run: as §2
Cerebellum [19] = assay: Drug uptake in Sprague-Dawley rat cerebellum at 25 uCi, iv after 2 mins by gamma counter; format: ADME, organism-based; conditions: in vivo; how it was run: as §1
Nucleic Acid [20] = assay: Ratio of drug uptake in striatum to cerebellum in Sprague-Dawley rat at 25 uCi, iv after 2 mins; format: ADME, organism-based; conditions: in vivo; how it was run: as §2
Nucleic Acid [21] = assay: Ratio of drug uptake in hypothalamus to cerebellum in Sprague-Dawley rat at 25 uCi, iv after 120 mins; format: ADME, organism-based; conditions: in vivo, 2 h; how it was run: as §2
Nucleic Acid [22] = assay: Ratio of drug uptake in striatum to cerebellum in Sprague-Dawley rat at 25 uCi, iv after 180 mins; format: ADME, organism-based; conditions: in vivo, 3 h; how it was run: as §2
Cerebellum [23] = assay: Drug uptake in Sprague-Dawley rat cerebellum at 25 uCi, iv after 120 mins by gamma counter; format: ADME, organism-based; conditions: in vivo, 2 h; how it was run: as §1
Cortex [24] = assay: Drug uptake in Sprague-Dawley rat cortex at 25 uCi, iv after 60 mins by gamma counter; format: ADME, organism-based; conditions: in vivo, 1 h; how it was run: as §1
Nucleic Acid [25] = assay: Ratio of drug uptake in cortex to cerebellum in Sprague-Dawley rat at 25 uCi, iv after 60 mins; format: ADME, organism-based; conditions: in vivo, 1 h; how it was run: as §2
Nucleic Acid [26] = assay: Ratio of drug uptake in hippocampus to cerebellum in Sprague-Dawley rat at 25 uCi, iv after 60 mins; format: ADME, organism-based; conditions: in vivo, 1 h; how it was run: as §2
[27] = Drug uptake in Sprague-Dawley rat caudate at 2.5 mCi, iv after 60 mins post injection measured by autoradiographic technique; format: ADME, organism-based, Caudate nucleus; conditions: in vivo, 1 h; how it was run: as §3
Nucleic Acid [28] = assay: Ratio of drug uptake in hypothalamus to cerebellum in Sprague-Dawley rat at 25 uCi, iv after 2 mins; format: ADME, organism-based; conditions: in vivo; how it was run: as §2
Brain [29] = assay: Drug uptake in Sprague-Dawley rat brain at 25 uCi, iv after 60 mins by gamma counter; format: ADME, organism-based; conditions: in vivo, 1 h; how it was run: as §1
Cortex [30] = assay: Drug uptake in Sprague-Dawley rat cortex at 2.5 mCi, iv after 60 mins post injection measured by autoradiographic technique; format: ADME, organism-based; conditions: in vivo, 1 h; how it was run: as §3
Cerebellum [31] = assay: Drug uptake in Sprague-Dawley rat cerebellum at 25 uCi, iv after 60 mins by gamma counter; format: ADME, organism-based; conditions: in vivo, 1 h; how it was run: as §1
Nucleic Acid [32] = assay: Ratio of drug uptake in cortex to cerebellum in Sprague-Dawley rat at 25 uCi, iv after 2 mins; format: ADME, organism-based; conditions: in vivo; how it was run: as §2
Brain [33] = assay: Drug uptake in Sprague-Dawley rat brain at 25 uCi, iv after 120 mins by gamma counter; format: ADME, organism-based; conditions: in vivo, 2 h; how it was run: as §1
Hippocampus [34] = assay: Drug uptake in Sprague-Dawley rat hippocampus at 25 uCi, iv after 120 mins by gamma counter; format: ADME, organism-based; conditions: in vivo, 2 h; how it was run: as §1
Nucleic Acid [35] = assay: Ratio of drug uptake in striatum to cerebellum in Sprague-Dawley rat at 25 uCi, iv after 60 mins; format: ADME, organism-based; conditions: in vivo, 1 h; how it was run: as §2
Cortex [36] = assay: Drug uptake in Sprague-Dawley rat cortex at 25 uCi, iv after 180 mins by gamma counter; format: ADME, organism-based; conditions: in vivo, 3 h; how it was run: as §1
Cortex [37] = assay: Drug uptake in Sprague-Dawley rat cortex at 25 uCi, iv after 2 mins by gamma counter; format: ADME, organism-based; conditions: in vivo; how it was run: as §1
Striatum [38] = assay: Drug uptake in Sprague-Dawley rat striatum at 25 uCi, iv after 120 mins by gamma counter; format: ADME, organism-based; conditions: in vivo, 2 h; how it was run: as §1
Brain [39] = assay: Drug uptake in Sprague-Dawley rat brain at 25 uCi, iv after 2 mins by gamma counter; format: ADME, organism-based; conditions: in vivo; how it was run: as §1
Nucleic Acid [40] = assay: Ratio of drug uptake in cortex to cerebellum in Sprague-Dawley rat at 25 uCi, iv after 180 mins; format: ADME, organism-based; conditions: in vivo, 3 h; how it was run: as §2
Nucleic Acid [41] = assay: Ratio of drug uptake in cortex to cerebellum in Sprague-Dawley rat at 25 uCi, iv after 120 mins; format: ADME, organism-based; conditions: in vivo, 2 h; how it was run: as §2
Hippocampus [42] = assay: Drug uptake in Sprague-Dawley rat hippocampus at 25 uCi, iv after 60 mins by gamma counter; format: ADME, organism-based; conditions: in vivo, 1 h; how it was run: as §1
Cerebellum [43] = assay: Drug uptake in Sprague-Dawley rat cerebellum at 25 uCi, iv after 180 mins by gamma counter; format: ADME, organism-based; conditions: in vivo, 3 h; how it was run: as §1
Nucleic Acid [44] = assay: Ratio of drug uptake in hypothalamus to cerebellum in Sprague-Dawley rat at 25 uCi, iv after 60 mins; format: ADME, organism-based; conditions: in vivo, 1 h; how it was run: as §2
Nucleic Acid [45] = assay: Ratio of drug uptake in hippocampus to cerebellum in Sprague-Dawley rat at 25 uCi, iv after 2 mins; format: ADME, organism-based; conditions: in vivo; how it was run: as §2
[46] = target: Sodium-dependent serotonin transporter (Homo sapiens, UniProt P31645); assay: Displacement of [125I]-IDAM from SERT transfected in pig LLC-PK1 cells by radioligand competition binding assay; format: cell-based
Sequence of Sodium-dependent serotonin transporter (P31645 whole entry): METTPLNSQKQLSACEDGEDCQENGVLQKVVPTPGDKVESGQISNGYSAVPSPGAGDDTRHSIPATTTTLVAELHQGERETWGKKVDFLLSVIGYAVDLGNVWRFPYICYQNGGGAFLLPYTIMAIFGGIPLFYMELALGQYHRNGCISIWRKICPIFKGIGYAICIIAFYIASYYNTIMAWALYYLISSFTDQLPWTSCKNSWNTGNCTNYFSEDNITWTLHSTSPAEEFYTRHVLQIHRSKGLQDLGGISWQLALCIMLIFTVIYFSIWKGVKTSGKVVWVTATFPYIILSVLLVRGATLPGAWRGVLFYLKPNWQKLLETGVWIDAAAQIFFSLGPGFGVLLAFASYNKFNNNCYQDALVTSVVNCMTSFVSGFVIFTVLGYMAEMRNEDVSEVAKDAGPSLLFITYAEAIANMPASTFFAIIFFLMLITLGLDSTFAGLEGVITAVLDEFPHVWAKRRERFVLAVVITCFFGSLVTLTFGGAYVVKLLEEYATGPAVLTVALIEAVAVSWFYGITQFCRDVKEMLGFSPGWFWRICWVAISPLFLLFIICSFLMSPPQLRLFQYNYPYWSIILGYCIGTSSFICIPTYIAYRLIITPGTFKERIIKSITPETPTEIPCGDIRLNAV

[47] = target: Sodium-dependent noradrenaline transporter (Homo sapiens, UniProt P23975); assay: Displacement of [125I]-INXT from NET transfected in pig LLC-PK1 cells by radioligand competition binding assay; format: cell-based
Sequence of Sodium-dependent noradrenaline transporter (P23975 whole entry): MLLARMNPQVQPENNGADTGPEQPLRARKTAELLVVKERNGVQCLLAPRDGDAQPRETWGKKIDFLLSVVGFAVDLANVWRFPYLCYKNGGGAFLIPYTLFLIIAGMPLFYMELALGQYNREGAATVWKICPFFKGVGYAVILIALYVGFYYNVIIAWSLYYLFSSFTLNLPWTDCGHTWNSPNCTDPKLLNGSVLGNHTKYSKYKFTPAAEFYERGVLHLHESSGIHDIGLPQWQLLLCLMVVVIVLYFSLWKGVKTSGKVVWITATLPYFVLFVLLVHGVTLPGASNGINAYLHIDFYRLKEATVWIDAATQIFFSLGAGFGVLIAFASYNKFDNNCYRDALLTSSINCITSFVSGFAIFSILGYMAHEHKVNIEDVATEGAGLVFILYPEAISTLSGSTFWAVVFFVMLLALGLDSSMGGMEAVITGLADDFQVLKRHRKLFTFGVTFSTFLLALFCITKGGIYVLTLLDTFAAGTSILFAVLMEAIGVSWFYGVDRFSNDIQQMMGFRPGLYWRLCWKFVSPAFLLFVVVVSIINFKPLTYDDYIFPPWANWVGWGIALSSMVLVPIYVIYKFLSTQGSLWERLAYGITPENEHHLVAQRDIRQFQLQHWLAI

[48] = Selectivity ratio of Ki for NET to Ki for DAT
[49] = Selectivity ratio of Ki for SERT to Ki for DAT
[50] = target: Sodium-dependent dopamine transporter (Homo sapiens, UniProt Q01959); assay: Displacement of [125I]-IPT from DAT transfected in pig LLC-PK1 cells by radioligand competition binding assay; format: cell-based
Sequence of Sodium-dependent dopamine transporter (Q01959 whole entry): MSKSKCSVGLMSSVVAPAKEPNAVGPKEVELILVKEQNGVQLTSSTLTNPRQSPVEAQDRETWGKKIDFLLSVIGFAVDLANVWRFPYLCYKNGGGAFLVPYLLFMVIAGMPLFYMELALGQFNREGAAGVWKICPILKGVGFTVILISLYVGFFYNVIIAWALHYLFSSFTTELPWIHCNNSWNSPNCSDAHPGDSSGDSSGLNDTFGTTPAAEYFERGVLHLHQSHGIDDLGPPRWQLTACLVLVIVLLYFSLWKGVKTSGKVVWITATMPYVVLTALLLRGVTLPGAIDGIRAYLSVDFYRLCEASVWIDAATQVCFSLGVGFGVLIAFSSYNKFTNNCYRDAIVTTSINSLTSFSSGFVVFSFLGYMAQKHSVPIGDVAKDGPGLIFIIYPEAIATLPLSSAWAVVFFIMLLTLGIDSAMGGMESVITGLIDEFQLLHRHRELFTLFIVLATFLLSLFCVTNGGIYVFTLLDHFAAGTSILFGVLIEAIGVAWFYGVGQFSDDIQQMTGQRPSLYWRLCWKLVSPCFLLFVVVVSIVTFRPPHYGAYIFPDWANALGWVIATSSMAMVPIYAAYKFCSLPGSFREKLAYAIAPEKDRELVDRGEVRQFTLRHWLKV

## CN1C2CCC1[C@@H](CN(C(=O)OC(C)(C)C)c1cccc([18F])n1)[C@@H](c1ccc(Cl)cc1)C2 (stereo partly drawn)
Hypothalamus [1]
  Drug uptake: 0.06 % ID/g
Striatum [2]
  Drug uptake: 0.47 % ID/g
Striatum [3]
  Drug uptake: 0.4 % ID/g
Brain [4]
  Drug uptake: 0.04 % ID/g
Hippocampus [5]
  Drug uptake: 0.36 % ID/g
Nucleic Acid [6]
  Ratio: 1.61
Hypothalamus [7]
  Drug uptake: 0.4 % ID/g
Striatum [8]
  Drug uptake: Active
Hippocampus [9]
  Drug uptake: 0.05 % ID/g
[10]
  Drug uptake: Active
Nucleic Acid [11]
  Ratio: 2.54
Hypothalamus [12]
  Drug uptake: 0.04 % ID/g
Cortex [13]
  Drug uptake: 0.07 % ID/g
[14]
  logP: 1.88
Hypothalamus [15]
  Drug uptake: 0.29 % ID/g
Striatum [16]
  Drug uptake: 0.09 % ID/g
Nucleic Acid [17]
  Ratio: 1.81
Nucleic Acid [18]
  Ratio: 1.51
Cerebellum [19]
  Drug uptake: 0.49 % ID/g
Nucleic Acid [20]
  Ratio: 0.82
Nucleic Acid [21]
  Ratio: 1.31
Nucleic Acid [22]
  Ratio: 3.14
Cerebellum [23]
  Drug uptake: 0.05 % ID/g
Cortex [24]
  Drug uptake: 0.28 % ID/g
Nucleic Acid [25]
  Ratio: 1.21
Nucleic Acid [26]
  Ratio: 1.21
[27]
  Drug uptake: Active
Nucleic Acid [28]
  Ratio: 0.81
Brain [29]
  Drug uptake: 0.26 % ID/g
Cortex [30]
  Drug uptake: Active
Cerebellum [31]
  Drug uptake: 0.23 % ID/g
Nucleic Acid [32]
  Ratio: 0.91
Brain [33]
  Drug uptake: 0.07 % ID/g
Hippocampus [34]
  Drug uptake: 0.08 % ID/g
Nucleic Acid [35]
  Ratio: 2.02
Cortex [36]
  Drug uptake: 0.03 % ID/g
Cortex [37]
  Drug uptake: 0.45 % ID/g
Striatum [38]
  Drug uptake: 0.12 % ID/g
Brain [39]
  Drug uptake: 0.4 % ID/g
Nucleic Acid [40]
  Ratio: 0.96
Nucleic Acid [41]
  Ratio: 1.4
Hippocampus [42]
  Drug uptake: 0.28 % ID/g
Cerebellum [43]
  Drug uptake: 0.03 % ID/g
Nucleic Acid [44]
  Ratio: 1.24
Nucleic Acid [45]
  Ratio: 0.72

## COC(=O)[C@H]1[C@@H](c2ccc(F)cc2)C[C@H]2CC[C@H]1N2C
[46]
  Ki: 181 nM
[47]
  Ki: 635 nM

## CN1C2CCC1[C@@H](CNc1cccc(F)n1)[C@@H](c1ccc(Cl)cc1)C2 (stereo partly drawn)
[46]
  Ki: 20.6 nM
[48]
  Ratio Ki: 16
[49]
  Ratio Ki: 5
[47]
  Ki: 66.2 nM
[50]
  Ki: 4.1 nM

## CN1C2CCC1[C@@H](C(=O)Nc1ccnc(Br)c1)[C@@H](c1ccc(Cl)cc1)C2 (stereo partly drawn)
[46]
  Ki: 10300 nM
[48]
  Ratio Ki: 147
[49]
  Ratio Ki: 125
[47]
  Ki: 12100 nM
[50]
  Ki: 82.2 nM

## CN1C2CCC1[C@@H](C(=O)Nc1cccc(Br)n1)[C@@H](c1ccc(Cl)cc1)C2 (stereo partly drawn)
[46]
  Ki: 3210 nM
[48]
  Ratio Ki: 44
[49]
  Ratio Ki: 37
[47]
  Ki: 3850 nM
[50]
  Ki: 86.7 nM

## COC(=O)[C@@H]1C2CCC(C[C@@H]1c1ccc(Cl)cc1)N2C (stereo partly drawn)
[50]
  Ki: 5.1 nM
